Bioassay records deposited in PubChem by several laboratories.
Diaph inh CS: diaphorase inhibition or chemical oxidation counter-screen; 190,000 tested, 0.69% active; diaphorase resazurin-to-resorufin fluorescence, NADH, 16 min; bacterial (C. kluyveri) enzyme, not human; inhibition, % at 20 µM;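 active = primary screen inhibition at 20 µM above a set limit, cut at about 50% in these data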
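Detection: fluorescence of resorufin formed from resazurin, Ex 544/Em 590 nm; test system: Clostridium kluyveri diaphorase enzyme; amount: 0.14 U/mL diaphorase, enzyme working solution; times: 16-min room-temperature incubation before reading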
WT yeast gro inh: growth inhibition of WT yeast, mitochondrial fusion screen; mitochondrial fusion phenotypic screen, WT strain; inhibition, % at 10 µM; 190,000 tested, 2.1% active; in the data active = inhibition above about 58%; tested in S. cerevisiae
Lmaj promast: reduces viability of Leishmania major promastigotes | resazurin fluorescence viability | inhibition, % at 10 µM | 200,000 tested, 9% active | AID 1063; in the data active = inhibition above about 50%;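 also: promastigotes grown with compound for 44 hours at 28 °C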
Cl transport mod: KCC2 (human) Cl- transport modulation; Q9H2X9; KCC2 cells, thallium flux FluoZin-2 fluorescence; B-score of Tl+ flux slope (higher = more flux/activation; lower = inhibition) at 10 µM; 190,000 tested, 2.2% active;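 active = thallium flux slope and its plate-corrected score both differing from the plate sample mean at a set confidence after two filtering rounds, in either direction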;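 also: slope of fluorescence scaled to starting intensity during 10 to 20 s after thallium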
Target sequence (Q9H2X9 whole entry, looked up): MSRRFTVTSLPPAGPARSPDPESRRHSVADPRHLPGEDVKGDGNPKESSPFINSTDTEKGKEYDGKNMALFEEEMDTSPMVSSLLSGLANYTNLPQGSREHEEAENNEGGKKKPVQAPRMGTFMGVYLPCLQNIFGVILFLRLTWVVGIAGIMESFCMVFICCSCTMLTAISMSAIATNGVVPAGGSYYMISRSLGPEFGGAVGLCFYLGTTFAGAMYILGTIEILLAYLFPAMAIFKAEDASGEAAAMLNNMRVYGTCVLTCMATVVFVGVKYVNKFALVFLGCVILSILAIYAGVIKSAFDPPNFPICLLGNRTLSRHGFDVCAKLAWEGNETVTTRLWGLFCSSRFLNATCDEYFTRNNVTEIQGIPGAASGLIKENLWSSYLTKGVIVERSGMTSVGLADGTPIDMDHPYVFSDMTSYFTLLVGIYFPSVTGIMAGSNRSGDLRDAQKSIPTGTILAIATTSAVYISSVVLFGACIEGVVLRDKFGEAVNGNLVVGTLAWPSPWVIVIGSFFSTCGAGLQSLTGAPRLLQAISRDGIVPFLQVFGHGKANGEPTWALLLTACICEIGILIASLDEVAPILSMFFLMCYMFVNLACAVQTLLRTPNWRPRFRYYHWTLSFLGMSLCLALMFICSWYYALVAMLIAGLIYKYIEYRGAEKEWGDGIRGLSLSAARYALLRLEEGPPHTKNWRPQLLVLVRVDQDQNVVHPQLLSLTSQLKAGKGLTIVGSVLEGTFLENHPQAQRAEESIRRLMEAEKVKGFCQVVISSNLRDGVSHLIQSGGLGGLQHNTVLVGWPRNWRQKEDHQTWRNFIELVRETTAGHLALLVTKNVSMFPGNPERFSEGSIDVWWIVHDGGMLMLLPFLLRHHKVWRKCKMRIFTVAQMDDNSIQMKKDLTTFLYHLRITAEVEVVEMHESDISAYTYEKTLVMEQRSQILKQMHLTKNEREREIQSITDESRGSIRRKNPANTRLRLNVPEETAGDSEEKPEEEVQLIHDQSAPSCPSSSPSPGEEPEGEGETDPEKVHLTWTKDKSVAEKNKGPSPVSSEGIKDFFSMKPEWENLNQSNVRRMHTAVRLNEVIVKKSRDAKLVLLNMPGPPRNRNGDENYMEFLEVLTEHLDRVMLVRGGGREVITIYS
Diaph act CS: counter-screen for diaphorase-based assays: diaphorase activators and chemical reducers; Diaphorase/resazurin coupled assay, resorufin fluorescence, 16 min; hits give high values; 1 = vehicle wells, 0 = NADH-free wells; activation factor at 20 µM; 190,000 tested, 0.005% active; AID 1229;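 active = diaphorase activity raised at least twofold by the compound at 20 µM; inactive = activation factor below 2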
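Material: bacterial diaphorase enzyme (C. kluyveri); amount: enzyme 0.07 U/mL final; reagent: NADH substrate 0.114 mM plus resazurin dye 0.1 mM, final; doses: single compound dose of 20 µM, 1% DMSO final; timing: 16 min enzyme reaction, ambient temperature; measured by: fluorescence of resorufin, 544 nm excitation, 590 nm emission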
ROMK primary: human ROMK K+ channel modulation, primary screen; 130,000 tested, 2% active; Tet-inducible ROMK, thallium flux fluorescence; actives lie on both sides; B-score at 10 µM; AID 1918; P48048;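 active = signal ratio slope over the read window, or its plate-corrected B-score, at least 3 SD from the plate mean, either direction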;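 also: B-score of the F/F0 ratio slope over 7 to 12 s after thallium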
Large screens that a line does not name were inactive. Shown are actives, neighbours in structure and some others; about 12% of the full set was active somewhere.

Cc1cccc(-c2nc(CSCC(=O)N3CCN(Cc4ccc5c(c4)OCO5)CC3)c(C)o2)c1	none (no result: ROMK primary)
COc1ccc(NS(=O)(=O)c2ccc(S(=O)(=O)N3CCOCC3)cc2)cc1	none
COc1ccc(/C=N/NC(=O)c2ccc(COc3ccccc3Cl)o2)c(OC)c1C	Lmaj promast 56
COc1ccccc1/C=C/C(=O)NCc1cccnc1	none (no result: ROMK primary)
COc1ccc(N2C(=O)[C@@H]3[C@H](C2=O)[C@H](C(C)=O)N2c4ccccc4C=C[C@@H]32)cc1	none (no result: Diaph inh CS, WT yeast gro inh, Lmaj promast, Diaph act CS, ROMK primary)
O=C(CNC(=O)c1ccc(Oc2ccccc2)cc1)OC1CCCCC1=O (stereo not given)	none
Cc1ccsc1CN1CC(=O)N(c2c(C)cccc2C)C1=S	Lmaj promast 53
COc1ccc(-c2cnc(NCc3cc4c(cc3[N+](=O)[O-])OCO4)n2C)cc1	Lmaj promast 98.3
CCN(C(=S)Nc1cc(S(=O)(=O)N2CCOCC2)ccc1Cl)c1cccc2ccccc12	Lmaj promast 65
O=C(Nc1ccccc1F)C1CCCN(S(=O)(=O)c2ccccc2)C1 (stereo not given)	none
O=C(/C=C/c1ccccc1)NC(NC(=S)Nc1cccc(O)c1)C(Cl)(Cl)Cl (stereo not given)	Lmaj promast 93
COc1ccc(OC)c(NC(=O)COC(=O)Cc2ccc(Br)cc2)c1	WT yeast gro inh 67 (no result: ROMK primary)
O=C(CCN1C(=O)C2C3CCC(C3)C2C1=O)Nc1ccc(Br)cc1 (stereo not given)	Lmaj promast 60 (no result: ROMK primary)
CC1(C)CC(=O)C=C(NCc2ccc(Cl)c(Cl)c2)C1	none
Cc1nc(SC2CCOC2=O)c2c(C)c(C)sc2n1 (stereo not given)	Cl transport mod 7.1 (no result: ROMK primary)
Cc1ccc(NC(=S)Nc2ccc(OC(F)F)c(Cl)c2)cc1F	WT yeast gro inh 85
CCCC(=O)Nc1ccc(Nc2ccccc2)cc1	Lmaj promast 63.6
O=C(SCC(O)C(O)CS)c1cccs1 (stereo not given)	none (no result: Diaph inh CS, WT yeast gro inh, Lmaj promast, Diaph act CS, ROMK primary)
CCOC(=O)C1(Cc2cccc(OC)c2)CCN(Cc2cccnc2)CC1	Lmaj promast 55 (no result: Diaph inh CS, Diaph act CS, ROMK primary)
Cc1ccc(/C=C/C(=O)N2CCC(Cc3ccccc3)CC2)cc1	WT yeast gro inh 67.3
Cc1[nH]c(=O)c(C#N)c2c1CCCC2	none (no result: ROMK primary)
CC(C)(C)NC(=O)COC(=O)/C=C/c1ccc(F)cc1	none (no result: ROMK primary)
CC(NC(=O)COc1ccccc1)C(c1cccs1)N1CCCC1 (stereo not given)	none
Cc1ccc(C)c(N2CCN(C(=O)c3csc4ccccc34)CC2)c1	WT yeast gro inh 74.0 (no result: ROMK primary)
O=C(CN(CCc1ccccc1)S(=O)(=O)c1ccc(Cl)cc1)N/N=C/c1ccccc1C(=O)O	none
O=C1c2cccc3cccc(c23)C(=O)N1CCN1CCN(CC(O)COc2ccccc2)CC1 (stereo not given)	Lmaj promast 97.1 (no result: ROMK primary)
Oc1ccccc1CN1CCC(C(O)(c2ccccc2)c2ccccc2)CC1	Lmaj promast 56.5
Cc1ccc(C(c2nnnn2CC2CCCO2)N2CCN(C(=O)c3ccco3)CC2)cc1 (stereo not given)	none (no result: Cl transport mod)
Cc1ccc(NC(=S)N(Cc2cccs2)Cc2cc3cc(C)cc(C)c3[nH]c2=O)cc1	Lmaj promast 95
O=S(=O)(Nc1ccc(N=Nc2ccccc2)cc1)c1ccccc1	none (no result: ROMK primary)
O=C(O/N=C/C1=C(Cl)c2ccccc2CC1)c1ccc(F)cc1	none (no result: Cl transport mod)
C(#Cc1ccccc1)C[N+]1(CC#Cc2ccccc2)CCCCC1	Lmaj promast 100.3
C=CCn1c(SCC(=O)N2CC(=O)Nc3ccccc32)nc2scc(-c3ccccc3)c2c1=O	Lmaj promast 94 (no result: ROMK primary)
Cc1cccc(N(C(=O)c2nsc(Cl)c2Cl)C(C(=O)NC2CCCC2)c2ccc(O)cc2)c1 (stereo not given)	Lmaj promast 85
N=c1c2c(-c3ccccc3)c(-c3ccccc3)oc2ncn1CCN1CCOCC1	none
O=C1CC(c2ccc(O)c(O)c2)Oc2c1ccc(O)c2O (stereo not given)	none (no result: Diaph inh CS, WT yeast gro inh, Lmaj promast, Diaph act CS, ROMK primary)
O=C(C1CCN(C2CC(=O)N(Cc3ccccc3)C2=O)CC1)N1CCCCCC1 (stereo not given)	Lmaj promast 86.8
CN(C)c1cc(=O)n2c(n1)SCCC2	none (no result: ROMK primary)
CCOc1ccc(CCNS(=O)(=O)c2cnc[nH]2)cc1OCC	none
Cc1ccc(NC(=O)N2CCN(C/C=C/c3ccccc3)CC2)cc1	none
COc1ccc(NC(=O)c2ccccc2-c2ccccc2)c(C)c1	none
COCC(C)n1c(SCC(=O)NC(=O)Nc2ccc3c(c2)OCCO3)nc2ccccc2c1=O (stereo not given)	Lmaj promast 85.3 (no result: Cl transport mod)
COc1cccc(C(=O)Nc2ccc(S(=O)(=O)NCc3ccco3)cc2)c1	none (no result: ROMK primary)
COc1ccc(/C=C/C(=O)Nc2cc(S(=O)(=O)N3CCOCC3)ccc2N2CCCC2)cc1OC	none
Cc1ccccc1C(=O)NC(=S)Nc1ccc(S(=O)(=O)N(C)c2ccccc2)cc1	Lmaj promast 100.0 (no result: ROMK primary)
CCOC(=O)c1sc(NC(=O)/C=C/c2cnn(C)c2C)c(C(=O)OC(C)C)c1C	WT yeast gro inh 59 (no result: Cl transport mod)
O=C(NCC1CCCO1)c1ccc(CS(=O)(=O)c2ccc(Cl)cc2)o1 (stereo not given)	none
Cc1ccc2cc(CN(Cc3ccco3)S(=O)(=O)c3c(C)ccc4nsnc34)c(=O)[nH]c2c1	none (no result: ROMK primary)
C=C(C)CC1Nc2ccccc2NC1CC(=C)C (stereo not given)	none (no result: ROMK primary)
Cc1ccc(Nc2cc(C)nc(NCc3ccccc3)n2)cc1	Lmaj promast 100
C=CCN1C(=O)C(O)(CC(=O)c2ccc(OC)cc2OC)c2cc(Br)ccc21 (stereo not given)	Lmaj promast 74
Cc1cc(Nc2cnc3ccccc3n2)n(-c2ccccc2)n1	Lmaj promast 67.1 (no result: ROMK primary)
COc1ccc(C(=O)C2CCCN(C3Cc4ccccc4C3)C2)c(OC)c1 (stereo not given)	Lmaj promast 94 (no result: Diaph inh CS, Diaph act CS, ROMK primary)
Cc1ccc(-n2ncc3c(=O)n(CC#N)cnc32)cc1	none (no result: ROMK primary)
O=C(Cc1ccccc1)NCC(=O)OCC(=O)c1ccc(OC(=O)c2ccccc2)cc1	none
CN(C)c1ccc(/C=C2\C(=O)N(c3ccc([N+](=O)[O-])cc3)N=C2N2CCOCC2)cc1	Lmaj promast 80 (no result: Diaph inh CS, WT yeast gro inh, Diaph act CS, ROMK primary)
CC(C)Oc1ccc(Cc2cnc(N)nc2N)cc1	Lmaj promast 58.0
COc1ccccc1C(=O)Nc1ccc2c(c1)nc(CCNC(C)=O)n2C	none
CCn1c(=O)c(C(=O)CN2CCN(S(=O)(=O)c3cc(C)ccc3C)CC2)c(N)n(Cc2ccccc2)c1=O	Lmaj promast 65
CC1CCc2c(nc3ncnn3c2NCCN(C)C)C1 (stereo not given)	none
CS(=O)(=O)c1cc([N+](=O)[O-])c(Sc2nc3ccccc3[nH]2)c([N+](=O)[O-])c1	none
O=C(Nc1ccc2nc(-c3cccnc3)[nH]c2c1)C12CC3CC(CC(C3)C1)C2	Lmaj promast 77.4
